Calls of active or inactive are those of the source. The rule behind the calls is not given here.
Experiments:
Liver microsome [1] = experiment: Effect on mitochondrial transmembrane potential in Wistar Han rat liver mitochondria energized with succinate assessed as mitochondrial transmembrane electropotential at 0.333 ug/mg of protein (reference value: 216.0 +/- 7.4 mV); format: functional
Liver microsome [2] = experiment: Effect on mitochondrial transmembrane potential in Wistar Han rat liver mitochondria energized with succinate assessed as mitochondrial transmembrane electropotential at 0.667 ug/mg of protein (reference value: 216.0 +/- 7.4 mV); format: functional
Method in brief: (§1)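 Isolated male Wistar rat liver mitochondria (1.5 mg protein) in 125 mM sucrose, 65 mM KCl, 5 mM KH2PO4, 2.5 mM MgCl2, 5 mM HEPES pH 7.4, 30°C, with 3 μM TPP+. Compound added for 1 min, then 10 mM succinate plus 3 μM rotenone. State 3 started with ADP (83.3 nmol/mg protein). ΔΨ read with a TPP+-selective electrode and calculated by the Kamo equation without binding correction.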

Liver microsome [3] = experiment: Effect on mitochondrial transmembrane potential in Wistar Han rat liver mitochondria energized with succinate assessed as ADP depolarization at 0.067 ug/mg of protein (reference value: 34.7 +/- 1.4 mV); format: functional
Liver microsome [4] = experiment: Effect on mitochondrial transmembrane potential in Wistar Han rat liver mitochondria energized with succinate assessed as ADP depolarization at 0.667 ug/mg of protein (reference value: 34.7 +/- 1.4 mV); format: functional
Liver microsome [5] = experiment: Effect on mitochondrial transmembrane potential in Wistar Han rat liver mitochondria energized with succinate assessed as ADP depolarization at 1.333 ug/mg of protein (reference value: 34.7 +/- 1.4 mV); format: functional
Liver microsome [6] = experiment: Effect on mitochondrial transmembrane potential in Wistar Han rat liver mitochondria energized with succinate assessed as time duration of lag phase at 0.067 ug/mg of protein (reference value: 82.8 +/- 23.5 sec); format: functional; method in brief: as §1
Liver microsome [7] = experiment: Effect on mitochondrial transmembrane potential in Wistar Han rat liver mitochondria energized with succinate assessed as time duration of lag phase at 0.333 ug/mg of protein (reference value: 82.8 +/- 23.5 sec); format: functional; method in brief: as §1
Liver microsome [8] = experiment: Effect on mitochondrial transmembrane potential in Wistar Han rat liver mitochondria energized with succinate assessed as ADP depolarization at 0.133 ug/mg of protein (reference value: 25.3 +/- 2.1 mV); format: functional
Liver microsome [9] = experiment: Effect on mitochondrial transmembrane potential in Wistar Han rat liver mitochondria energized with succinate assessed as ADP depolarization at 0.667 ug/mg of protein (reference value: 25.3 +/- 2.1 mV); format: functional
Liver microsome [10] = experiment: Effect on mitochondrial transmembrane potential in Wistar Han rat liver mitochondria energized with succinate assessed as time duration of lag phase at 0.067 ug/mg of protein (reference value: 33.0 +/- 4.6 sec); format: functional; method in brief: as §1
Liver microsome [11] = experiment: Effect on mitochondrial transmembrane potential in Wistar Han rat liver mitochondria energized with succinate assessed as time duration of lag phase at 0.333 ug/mg of protein (reference value: 33.0 +/- 4.6 sec); format: functional; method in brief: as §1
Liver microsome [12] = experiment: Effect on mitochondrial transmembrane potential in Wistar Han rat liver mitochondria energized with succinate assessed as time duration of lag phase at 1.333 ug/mg of protein (reference value: 33.0 +/- 4.6 sec); format: functional; method in brief: as §1
BJ = experiment: Induction of apoptosis in human BJ cells assessed as distribution of mitochondrial polarization and morphology at 0.25 ug/ml after 6 hrs by confocal microscopy; format: cell-based
Method in brief: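 Cells were seeded on glass coverslips and left to attach for 24 h. They were then exposed to vehicle or 0.25 μg/ml compound for 6 h. For the last 30 min they were loaded with 100 nM TMRM in saline buffer with 15 mM glucose, and the probe was kept present during imaging. Mitochondrial polarization and morphology were imaged by fluorescence microscopy, and the TMRM fluorescence standard deviation was quantified. Four independent preparations, mean ± SEM.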

Liver microsome [13] = experiment: Effect on mitochondrial transmembrane potential in Wistar Han rat liver mitochondria energized with succinate assessed as mitochondrial transmembrane electropotential at 0.333 ug/mg of protein (reference value: 220.6 +/- 2.5 mV); format: functional
Liver microsome [14] = experiment: Effect on mitochondrial transmembrane potential in Wistar Han rat liver mitochondria energized with succinate assessed as mitochondrial transmembrane electropotential at 0.667 ug/mg of protein (reference value: 220.6 +/- 2.5 mV); format: functional; method in brief: as §1
Liver microsome [15] = experiment: Effect on mitochondrial transmembrane potential in Wistar Han rat liver mitochondria energized with succinate assessed as mitochondrial transmembrane electropotential at 1.333 ug/mg of protein (reference value: 220.6 +/- 2.5 mV); format: functional; method in brief: as §1
Liver microsome [16] = experiment: Effect on mitochondrial transmembrane potential in Wistar Han rat liver mitochondria energized with succinate assessed as ADP depolarization at 0.067 ug/mg of protein (reference value: 34.6 +/- 1.9 mV); format: functional
Liver microsome [17] = experiment: Effect on mitochondrial transmembrane potential in Wistar Han rat liver mitochondria energized with succinate assessed as ADP depolarization at 0.133 ug/mg of protein (reference value: 34.6 +/- 1.9 mV); format: functional
Liver microsome [18] = experiment: Effect on mitochondrial transmembrane potential in Wistar Han rat liver mitochondria energized with succinate assessed as ADP depolarization at 0.667 ug/mg of protein (reference value: 34.6 +/- 1.9 mV); format: functional
Liver microsome [19] = experiment: Effect on mitochondrial transmembrane potential in Wistar Han rat liver mitochondria energized with succinate assessed as time duration of lag phase at 0.333 ug/mg of protein Rvb = 46.7 +/- 3.9 sec); format: functional; method in brief: as §1
Liver microsome [20] = experiment: Effect on mitochondrial transmembrane potential in Wistar Han rat liver mitochondria energized with succinate assessed as mitochondrial transmembrane electropotential at 0.06 ug/mg of protein (reference value: 198.0 +/- 5.6 mV); format: functional
Liver microsome [21] = experiment: Effect on mitochondrial transmembrane potential in Wistar Han rat liver mitochondria energized with succinate assessed as mitochondrial transmembrane electropotential at 0.333 ug/mg of protein (reference value: 198.0 +/- 5.6 mV); format: functional
Liver microsome [22] = experiment: Effect on mitochondrial transmembrane potential in Wistar Han rat liver mitochondria energized with succinate assessed as mitochondrial transmembrane electropotential at 1.333 ug/mg of protein (reference value: 198.0 +/- 5.6 mV); format: functional; method in brief: as §1
Liver microsome [23] = experiment: Effect on mitochondrial transmembrane potential in Wistar Han rat liver mitochondria energized with succinate assessed as ADP depolarization at 0.067 ug/mg of protein (reference value: 23.9 +/- 3.3 mV); format: functional
Liver microsome [24] = experiment: Effect on mitochondrial transmembrane potential in Wistar Han rat liver mitochondria energized with succinate assessed as ADP depolarization at 1.333 ug/mg of protein (reference value: 23.9 +/- 3.3 mV); format: functional
Liver microsome [25] = experiment: Effect on mitochondrial transmembrane potential in Wistar Han rat liver mitochondria energized with succinate assessed as time duration of lag phase at 0.067 ug/mg of protein (reference value: 40.5 +/- 4.5 sec); format: functional; method in brief: as §1
Hs-578T = experiment: Cytotoxicity against human Hs578T cells at 0.125 to 2 ug/ml incubated for 6 hrs folowed by drug wash out and fresh medium addition and measured 3 days after wash out; format: functional, cell-based

C=C(C)[C@@H]1CC[C@]2(COC(=O)C[n+]3ccc(N(C)C)cc3)CC[C@]3(C)[C@H](CC[C@@H]4[C@@]5(C)CC[C@H](OC(=O)C[n+]6ccc(N(C)C)cc6)C(C)(C)[C@@H]5CC[C@]43C)[C@@H]12.[Cl-].[Cl-]
Activity (Liver microsome [1]): 208 mV
Activity (Liver microsome [2]): 206 mV
Activity (Liver microsome [3]): 28.4 mV
Activity (Liver microsome [4]): 28.6 mV
Activity (Liver microsome [5]): 25.2 mV
TIME (Liver microsome [6]): 0.0219 h
TIME (Liver microsome [7]): 0.0217 h

C=C(C)[C@@H]1CC[C@]2(COC(=O)CC[n+]3ccc(N(C)C)cc3)CC[C@]3(C)[C@H](CC[C@@H]4[C@@]5(C)CC[C@H](OC(=O)CC[n+]6ccc(N(C)C)cc6)C(C)(C)[C@@H]5CC[C@]43C)[C@@H]12.[Cl-].[Cl-]
Activity (Liver microsome [8]): 26.2 mV
Activity (Liver microsome [9]): 23.1 mV
TIME (Liver microsome [10]): 0.009 h
TIME (Liver microsome [11]): 0.00894 h
TIME (Liver microsome [12]): 0.00983 h
Activity (BJ): Non-toxic

C=C(C)[C@@H]1CC[C@]2(COC(=O)C[N+](C)(C)C(C)C)CC[C@]3(C)[C@H](CC[C@@H]4[C@@]5(C)CC[C@H](OC(=O)C[N+](C)(C)C(C)C)C(C)(C)[C@@H]5CC[C@]43C)[C@@H]12.[Cl-].[Cl-]
Activity (Liver microsome [13]): 213 mV
Activity (Liver microsome [14]): 211 mV
Activity (Liver microsome [15]): 206 mV
Activity (Liver microsome [16]): 31.5 mV
Activity (Liver microsome [17]): 30.3 mV
Activity (Liver microsome [18]): 21.9 mV
TIME (Liver microsome [19]): 0.0129 h

C=C(C)[C@@H]1CC[C@]2(COC(=O)C(CC)[n+]3ccc(N(C)C)cc3)CC[C@]3(C)[C@H](CC[C@@H]4[C@@]5(C)CC[C@H](OC(=O)C(CC)[n+]6ccc(N(C)C)cc6)C(C)(C)[C@@H]5CC[C@]43C)[C@@H]12 (some centres not stated)
Activity (Liver microsome [20]): 198 mV
Activity (Liver microsome [21]): 193 mV
Activity (Liver microsome [22]): 190 mV
Activity (Liver microsome [23]): 22.3 mV
Activity (Liver microsome [24]): 21.8 mV
TIME (Liver microsome [25]): 0.0123 h
inhibition (Hs-578T): Active
